This note sets out measurements from ChEMBL document CHEMBL5653631, “A Potent and Selective ULK1 Inhibitor Suppresses Autophagy and Sensitizes Cancer Cells to Nutrient Stress” (iScience, 2018).

Assay [1] deals with Casein kinase II subunit alpha' (Homo sapiens) (UniProt P19784). Description: Inhibition of human recombinant CK2a2 at 40 nM in presence of ATP by radiometric assay relative to control.
The target in assay [2] is T1, Ephrin type-A receptor 1 (Homo sapiens) (UniProt P21709).
T1 sequence (whole entry): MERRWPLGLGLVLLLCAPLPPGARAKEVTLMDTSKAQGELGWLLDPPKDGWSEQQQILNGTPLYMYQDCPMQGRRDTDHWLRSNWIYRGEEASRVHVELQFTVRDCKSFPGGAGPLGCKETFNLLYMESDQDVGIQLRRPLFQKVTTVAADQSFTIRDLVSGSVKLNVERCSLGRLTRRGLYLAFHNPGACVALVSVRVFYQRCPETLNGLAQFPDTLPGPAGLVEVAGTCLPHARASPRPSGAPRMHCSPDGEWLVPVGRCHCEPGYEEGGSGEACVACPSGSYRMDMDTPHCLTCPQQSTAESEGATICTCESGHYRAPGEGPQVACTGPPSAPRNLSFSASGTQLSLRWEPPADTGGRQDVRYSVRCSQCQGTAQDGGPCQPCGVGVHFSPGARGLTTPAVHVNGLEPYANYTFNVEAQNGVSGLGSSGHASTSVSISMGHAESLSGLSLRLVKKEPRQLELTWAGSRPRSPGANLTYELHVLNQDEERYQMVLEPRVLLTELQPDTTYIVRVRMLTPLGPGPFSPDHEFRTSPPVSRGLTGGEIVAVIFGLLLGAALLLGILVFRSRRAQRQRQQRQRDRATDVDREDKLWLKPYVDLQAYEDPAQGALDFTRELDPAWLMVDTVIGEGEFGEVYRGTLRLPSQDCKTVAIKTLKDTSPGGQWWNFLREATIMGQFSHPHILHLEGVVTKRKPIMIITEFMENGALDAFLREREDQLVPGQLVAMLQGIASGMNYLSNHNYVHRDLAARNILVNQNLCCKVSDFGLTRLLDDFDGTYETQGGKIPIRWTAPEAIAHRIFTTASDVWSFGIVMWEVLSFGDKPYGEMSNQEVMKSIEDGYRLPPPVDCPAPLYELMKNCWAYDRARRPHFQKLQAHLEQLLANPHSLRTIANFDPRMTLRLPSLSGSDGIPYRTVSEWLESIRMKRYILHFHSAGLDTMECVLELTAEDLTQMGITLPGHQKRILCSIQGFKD
As to the kind of experiment: Inhibition of human recombinant EphA1 at 40 nM in presence of ATP by radiometric assay relative to control.

The target in assay [3] is T2, SNF-related serine/threonine-protein kinase (Homo sapiens) (UniProt Q9NRH2).
T2 sequence (whole entry): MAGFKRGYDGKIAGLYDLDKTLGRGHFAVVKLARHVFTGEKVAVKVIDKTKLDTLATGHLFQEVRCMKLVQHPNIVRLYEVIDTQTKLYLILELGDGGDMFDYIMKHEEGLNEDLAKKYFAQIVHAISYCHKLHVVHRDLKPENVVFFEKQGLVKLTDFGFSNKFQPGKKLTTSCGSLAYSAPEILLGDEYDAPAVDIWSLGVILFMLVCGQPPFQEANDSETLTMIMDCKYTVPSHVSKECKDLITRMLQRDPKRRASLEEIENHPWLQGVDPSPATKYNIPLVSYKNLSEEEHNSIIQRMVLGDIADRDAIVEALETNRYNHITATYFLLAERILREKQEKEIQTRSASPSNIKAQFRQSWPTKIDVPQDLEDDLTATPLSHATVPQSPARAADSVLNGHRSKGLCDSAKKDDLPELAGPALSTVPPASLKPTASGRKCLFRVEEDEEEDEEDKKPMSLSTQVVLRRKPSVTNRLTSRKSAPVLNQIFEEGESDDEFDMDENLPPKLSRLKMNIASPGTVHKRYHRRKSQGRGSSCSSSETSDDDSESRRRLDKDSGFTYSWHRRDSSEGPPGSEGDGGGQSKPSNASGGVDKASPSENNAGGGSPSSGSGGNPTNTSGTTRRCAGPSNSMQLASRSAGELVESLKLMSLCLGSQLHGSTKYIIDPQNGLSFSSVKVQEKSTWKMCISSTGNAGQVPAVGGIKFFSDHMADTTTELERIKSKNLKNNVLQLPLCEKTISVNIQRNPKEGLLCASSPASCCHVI
As to the kind of experiment: Inhibition of human recombinant SNRK at 40 nM in presence of ATP by radiometric assay relative to control.

The target of assay [4] is Aurora kinase B (Homo sapiens) (UniProt Q96GD4). As to the kind of experiment: Inhibition of human recombinant AurB at 40 nM related to control ULK1. In short, it runs like this: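 Radiometric activity assays in a panel of 327 human recombinant kinases, each run in duplicate at one inhibitor concentration. Activity remaining is expressed as percent of vehicle control, and percent inhibition is calculated as 100% minus percent activity remaining.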

Assay [5] concerns the target Serine/threonine-protein kinase 38-like (Homo sapiens) (UniProt Q9Y2H1). Description: Inhibition of human recombinant NDR2 at 500 nM in presence of ATP by radiometric assay relative to control.
Assay [6] addresses Serine/threonine-protein kinase Nek6 (Homo sapiens) (UniProt Q9HC98). As to the kind of experiment: Inhibition of human recombinant NEK6 at 500 nM in presence of ATP by radiometric assay relative to control.
For assay [7], the target named is cAMP-dependent protein kinase catalytic subunit beta (Homo sapiens) (UniProt P22694). As to the kind of experiment: Inhibition of human recombinant PKACbeta at 500 nM in presence of ATP by radiometric assay relative to control.
In assay [8] the target is Ephrin type-A receptor 7 (Homo sapiens) (UniProt Q15375). As to the kind of experiment: Inhibition of human recombinant EphA7 at 500 nM related to control ULK1.
Assay [9] deals with Interleukin-1 receptor-associated kinase 1 (Homo sapiens) (UniProt P51617). As to the kind of experiment: Inhibition of human recombinant IRAK1 at 500 nM related to control ULK1.
The target in assay [10] is Calcium/calmodulin-dependent protein kinase type II subunit beta (Homo sapiens) (UniProt Q13554). Description: Inhibition of human recombinant CaMK2b at 15 nM in presence of ATP by radiometric assay relative to control.
The target of assay [11] is Protein kinase C theta type (Homo sapiens) (UniProt Q04759). As to the kind of experiment: Inhibition of human recombinant PKCt at 15 nM in presence of ATP by radiometric assay relative to control.
The target in assay [12] is SRSF protein kinase 2 (Homo sapiens) (UniProt P78362). As to the kind of experiment: Inhibition of human recombinant SRPK2 at 15 nM related to control ULK1.
The target of assay [13] is Tyrosine-protein kinase SYK (Homo sapiens) (UniProt P43405). Description: Inhibition of human recombinant SYK at 15 nM related to control ULK1.

As usually defined, the inhibition is the change of the read-out against control, counted positive when it falls.

Sequence of Ephrin type-A receptor 7 (Homo sapiens) (Q15375 28-998 limits assumed): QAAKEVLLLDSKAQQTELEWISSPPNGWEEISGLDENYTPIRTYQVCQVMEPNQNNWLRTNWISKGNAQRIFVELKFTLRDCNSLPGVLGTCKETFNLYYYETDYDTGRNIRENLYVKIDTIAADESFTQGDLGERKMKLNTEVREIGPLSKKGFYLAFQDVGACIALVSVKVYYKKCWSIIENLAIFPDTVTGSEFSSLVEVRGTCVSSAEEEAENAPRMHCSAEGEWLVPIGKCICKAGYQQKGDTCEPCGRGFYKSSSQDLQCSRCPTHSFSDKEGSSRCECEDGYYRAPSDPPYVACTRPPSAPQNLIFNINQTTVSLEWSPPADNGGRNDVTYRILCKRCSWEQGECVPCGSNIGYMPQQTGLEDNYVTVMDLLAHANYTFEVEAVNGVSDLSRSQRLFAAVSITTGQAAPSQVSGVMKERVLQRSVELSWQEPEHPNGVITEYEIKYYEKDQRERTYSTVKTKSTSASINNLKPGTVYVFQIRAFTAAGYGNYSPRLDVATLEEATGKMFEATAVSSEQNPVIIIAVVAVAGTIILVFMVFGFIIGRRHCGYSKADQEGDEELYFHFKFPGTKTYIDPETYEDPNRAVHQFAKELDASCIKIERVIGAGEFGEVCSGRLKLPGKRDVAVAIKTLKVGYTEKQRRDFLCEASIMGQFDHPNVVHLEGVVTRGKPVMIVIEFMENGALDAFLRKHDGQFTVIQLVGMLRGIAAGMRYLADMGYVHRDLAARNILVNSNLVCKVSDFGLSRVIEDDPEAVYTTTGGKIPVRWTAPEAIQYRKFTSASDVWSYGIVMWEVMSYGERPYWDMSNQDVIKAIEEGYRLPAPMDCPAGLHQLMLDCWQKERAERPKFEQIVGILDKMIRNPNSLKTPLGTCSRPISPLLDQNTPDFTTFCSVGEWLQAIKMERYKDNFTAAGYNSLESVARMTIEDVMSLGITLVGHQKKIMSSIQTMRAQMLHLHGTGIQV
Sequence of Interleukin-1 receptor-associated kinase 1 (Homo sapiens) (P51617 whole entry, looked up): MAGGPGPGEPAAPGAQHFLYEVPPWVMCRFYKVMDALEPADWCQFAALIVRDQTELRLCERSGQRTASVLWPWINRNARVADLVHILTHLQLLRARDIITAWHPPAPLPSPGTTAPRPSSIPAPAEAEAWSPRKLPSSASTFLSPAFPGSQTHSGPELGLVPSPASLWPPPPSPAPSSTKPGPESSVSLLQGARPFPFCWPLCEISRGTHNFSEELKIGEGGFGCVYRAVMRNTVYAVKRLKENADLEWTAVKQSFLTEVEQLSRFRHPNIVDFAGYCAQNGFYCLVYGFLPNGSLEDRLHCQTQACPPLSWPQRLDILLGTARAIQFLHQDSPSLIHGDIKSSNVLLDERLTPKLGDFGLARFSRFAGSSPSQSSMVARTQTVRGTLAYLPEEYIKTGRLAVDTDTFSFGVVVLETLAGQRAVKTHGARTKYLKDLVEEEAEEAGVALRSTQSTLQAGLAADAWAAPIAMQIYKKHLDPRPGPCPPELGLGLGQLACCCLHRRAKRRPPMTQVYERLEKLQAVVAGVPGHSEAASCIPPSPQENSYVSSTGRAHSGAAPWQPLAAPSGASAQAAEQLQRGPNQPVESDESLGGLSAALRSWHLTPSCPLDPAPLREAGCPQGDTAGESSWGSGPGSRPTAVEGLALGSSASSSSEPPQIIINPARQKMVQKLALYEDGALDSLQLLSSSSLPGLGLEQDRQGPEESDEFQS
Sequence of Calcium/calmodulin-dependent protein kinase type II subunit beta (Homo sapiens) (Q13554 whole entry): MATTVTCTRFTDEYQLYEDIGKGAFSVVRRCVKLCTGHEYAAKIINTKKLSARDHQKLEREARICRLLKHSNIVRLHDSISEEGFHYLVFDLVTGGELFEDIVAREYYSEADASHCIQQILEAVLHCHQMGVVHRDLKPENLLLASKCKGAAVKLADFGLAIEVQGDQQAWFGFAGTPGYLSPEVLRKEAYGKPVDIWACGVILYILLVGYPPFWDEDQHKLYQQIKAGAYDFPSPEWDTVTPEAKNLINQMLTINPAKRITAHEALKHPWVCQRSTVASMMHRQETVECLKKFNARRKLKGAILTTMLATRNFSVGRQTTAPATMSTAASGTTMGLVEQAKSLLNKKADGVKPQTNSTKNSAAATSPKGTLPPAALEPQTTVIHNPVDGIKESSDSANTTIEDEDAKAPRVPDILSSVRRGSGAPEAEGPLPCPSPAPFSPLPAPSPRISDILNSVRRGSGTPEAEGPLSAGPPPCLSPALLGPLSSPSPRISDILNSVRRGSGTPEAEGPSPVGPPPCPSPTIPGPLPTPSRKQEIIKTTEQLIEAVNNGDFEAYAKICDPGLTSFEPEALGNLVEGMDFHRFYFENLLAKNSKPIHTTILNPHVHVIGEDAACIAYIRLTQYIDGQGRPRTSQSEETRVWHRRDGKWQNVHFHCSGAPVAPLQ
Sequence of Serine/threonine-protein kinase 38-like (Homo sapiens) (Q9Y2H1 2-464 limits assumed): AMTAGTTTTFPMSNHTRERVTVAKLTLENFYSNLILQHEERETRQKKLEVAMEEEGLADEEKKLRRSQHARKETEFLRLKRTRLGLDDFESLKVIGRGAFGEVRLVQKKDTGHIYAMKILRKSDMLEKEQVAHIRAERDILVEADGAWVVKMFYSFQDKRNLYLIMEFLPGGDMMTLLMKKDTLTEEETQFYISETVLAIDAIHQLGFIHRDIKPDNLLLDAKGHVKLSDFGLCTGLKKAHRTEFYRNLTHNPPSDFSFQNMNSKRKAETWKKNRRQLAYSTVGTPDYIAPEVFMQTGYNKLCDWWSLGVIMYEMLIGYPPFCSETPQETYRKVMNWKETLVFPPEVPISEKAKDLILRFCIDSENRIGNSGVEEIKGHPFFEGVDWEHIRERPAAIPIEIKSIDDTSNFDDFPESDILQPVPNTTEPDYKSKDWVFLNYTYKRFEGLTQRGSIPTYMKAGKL
Sequence of Protein kinase C theta type (Homo sapiens) (Q04759 whole entry, looked up): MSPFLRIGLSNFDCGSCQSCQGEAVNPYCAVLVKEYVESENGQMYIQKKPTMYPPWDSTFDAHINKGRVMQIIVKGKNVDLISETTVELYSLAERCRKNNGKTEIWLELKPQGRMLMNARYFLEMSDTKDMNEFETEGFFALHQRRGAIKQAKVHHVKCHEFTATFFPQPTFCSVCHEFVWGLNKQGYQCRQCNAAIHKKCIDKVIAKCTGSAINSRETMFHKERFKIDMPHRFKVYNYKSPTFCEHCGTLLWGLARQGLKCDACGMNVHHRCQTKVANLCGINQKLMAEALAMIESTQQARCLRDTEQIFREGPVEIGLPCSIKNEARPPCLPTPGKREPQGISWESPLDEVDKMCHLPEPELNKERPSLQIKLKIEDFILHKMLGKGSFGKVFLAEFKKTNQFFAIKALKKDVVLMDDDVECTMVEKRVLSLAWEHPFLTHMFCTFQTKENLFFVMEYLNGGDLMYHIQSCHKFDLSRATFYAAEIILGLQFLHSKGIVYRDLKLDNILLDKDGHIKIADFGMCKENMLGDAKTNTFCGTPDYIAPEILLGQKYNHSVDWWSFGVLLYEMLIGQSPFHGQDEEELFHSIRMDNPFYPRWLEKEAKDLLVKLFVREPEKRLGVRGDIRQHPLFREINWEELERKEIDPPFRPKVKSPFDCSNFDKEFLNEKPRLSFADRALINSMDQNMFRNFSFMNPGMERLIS
Sequence of Casein kinase II subunit alpha' (Homo sapiens) (P19784 whole entry, looked up): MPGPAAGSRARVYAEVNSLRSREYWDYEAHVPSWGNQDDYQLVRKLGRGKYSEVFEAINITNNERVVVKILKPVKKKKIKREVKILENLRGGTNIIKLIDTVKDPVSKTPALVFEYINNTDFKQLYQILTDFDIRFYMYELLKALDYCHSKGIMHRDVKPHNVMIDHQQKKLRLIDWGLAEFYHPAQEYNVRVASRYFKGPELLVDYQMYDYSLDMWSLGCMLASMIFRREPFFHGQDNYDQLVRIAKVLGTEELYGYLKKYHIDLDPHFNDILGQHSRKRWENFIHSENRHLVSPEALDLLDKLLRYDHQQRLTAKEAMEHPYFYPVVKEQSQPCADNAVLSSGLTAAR
Sequence of Aurora kinase B (Homo sapiens) (Q96GD4 whole entry): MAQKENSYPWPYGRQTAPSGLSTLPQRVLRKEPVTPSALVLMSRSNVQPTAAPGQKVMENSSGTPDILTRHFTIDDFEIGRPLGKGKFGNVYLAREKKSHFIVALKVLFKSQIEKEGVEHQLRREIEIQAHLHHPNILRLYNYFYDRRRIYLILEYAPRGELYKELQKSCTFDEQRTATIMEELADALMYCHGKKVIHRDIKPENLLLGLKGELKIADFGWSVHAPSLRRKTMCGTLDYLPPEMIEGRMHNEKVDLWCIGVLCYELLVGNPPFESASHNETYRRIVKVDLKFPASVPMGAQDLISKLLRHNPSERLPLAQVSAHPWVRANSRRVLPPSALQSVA
Sequence of SRSF protein kinase 2 (Homo sapiens) (P78362 whole entry, looked up): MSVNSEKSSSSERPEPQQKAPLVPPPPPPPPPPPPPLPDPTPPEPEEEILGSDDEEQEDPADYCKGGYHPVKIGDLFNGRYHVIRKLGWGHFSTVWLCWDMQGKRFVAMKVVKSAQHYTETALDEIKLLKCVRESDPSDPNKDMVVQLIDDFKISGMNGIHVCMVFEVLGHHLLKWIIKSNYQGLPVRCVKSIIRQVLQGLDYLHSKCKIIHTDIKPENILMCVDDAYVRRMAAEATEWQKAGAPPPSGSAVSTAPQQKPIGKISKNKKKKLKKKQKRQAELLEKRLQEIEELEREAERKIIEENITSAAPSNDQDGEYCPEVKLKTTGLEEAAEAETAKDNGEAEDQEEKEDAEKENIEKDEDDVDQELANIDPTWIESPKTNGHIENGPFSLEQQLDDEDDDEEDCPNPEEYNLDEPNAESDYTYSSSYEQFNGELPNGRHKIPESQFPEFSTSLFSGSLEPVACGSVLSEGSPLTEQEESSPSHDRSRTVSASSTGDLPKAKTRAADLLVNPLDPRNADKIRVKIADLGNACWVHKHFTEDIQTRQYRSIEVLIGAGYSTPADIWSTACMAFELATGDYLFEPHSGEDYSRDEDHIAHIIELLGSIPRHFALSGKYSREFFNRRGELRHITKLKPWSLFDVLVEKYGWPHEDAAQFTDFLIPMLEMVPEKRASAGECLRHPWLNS

On to `O=C(N[C@@H](C1CC1)C(F)(F)F)c1cc(-c2cnn3cc(-c4ccc(F)cc4)cnc23)cs1`, for which the inhibition came out at 8% in [1], 0% in [2] and 0% in assay [3]. In assay [4], the fold change (FC) was 0.67.
For `CNC(=O)c1ccccc1Oc1nc(Nc2cc(OC)c(OC)c(OC)c2)ncc1Br`, the inhibition is 15% in assay [5], 0% in [6] and 0% in assay [7]. In addition, the fold change (FC) in [8] stood at 0; in assay [9], 0.2.
Regarding `CC(C)[C@H](NC(=O)c1cc(-c2cnn3cc(-c4ccc(OCCN5CCCCC5)cc4)cnc23)cs1)C(F)(F)F`, the inhibition in [10] stood at 10%; in assay [11] it was 0%. Besides, the fold change (FC) in [12] and in assay [13] was 0 throughout.
